One series has as its target Cannabinoid receptor 1 (Homo sapiens, UniProt P21554). As to the kind of experiment: Inverse agonist activity at human cannabinoid CB1R expressed in CHO cells assessed as effect on cAMP accumulation. The format is functional, cell-based. In general terms: cAMP levels reflect the balance of adenylyl cyclase and phosphodiesterase activity.
Another series concerns the target Cannabinoid receptor 2 (Homo sapiens, UniProt P34972). As to the kind of experiment: Binding affinity to human cannabinoid CB2R expressed in CHO cells. In kind it is cell-based.
Series [1] can be described thus: Ratio of drug level in brain to plasma in rat after 4 hrs. In kind it is ADME. Conditions: brain and plasma.
The nature of series [2]: Bioavailability in rat. In kind it is ADME, organism-based. Conditions: in vivo.
Series [3] in a line: Half life in rat. In kind it is ADME, organism-based. Conditions: in vivo.
A short description of series [4]: Plasma clearance in rat. In kind it is ADME, organism-based.
Series [5] is described as follows: Ratio of drug level in brain to plasma in rat after 0.25 hrs. Conditions: brain and plasma. The format is ADME.
Series [6] relates to Rattus norvegicus. The experiment in a line: Antiobesity activity in high fat diet-induced obese Sprague-Dawley rat model assessed as suppression of food intake at 3 mg/kg, po after 18 hrs of last dose relative to control. The format is functional.
The test system of series [7] is Rattus norvegicus. The experiment in a line: Antiobesity activity in high fat diet-induced obese Sprague-Dawley rat model assessed as change in body weight at 3 mg/kg, po after 18 hrs of last dose relative to control. The format is functional.
Series [8] can be described thus: Bioavailability in dog. The format is ADME, organism-based, Canis lupus familiaris. Conditions: in vivo.
Series [9] can be described thus: Half life in dog. The format is ADME, organism-based, Canis lupus familiaris. To be noted: in vivo.
The nature of series [10]: Plasma clearance in dog. The format is ADME, organism-based, Canis lupus familiaris.
A short description of series [11]: Plasma clearance in monkey. The format is ADME, organism-based, Macaca mulatta. Conditions: rhesus monkey. The method, boiled down:
(§1)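 Pharmacokinetic study in rhesus macaque. Reported parameters are bioavailability F (%), half-life T1/2 (h) and plasma clearance Clp (mL/min/kg).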

Series [12] can be described thus: Half life in monkey. Conditions: rhesus monkey, in vivo. The format is ADME, organism-based, Macaca mulatta. The method, boiled down: as §1
The nature of series [13]: Bioavailability in monkey. The format is ADME, organism-based, Macaca mulatta. To be noted: rhesus monkey, in vivo. The method, boiled down: as §1
Series [14] concerns Rattus norvegicus. As to the kind of experiment: Antiobesity activity in diet-induced obese Sprague-Dawley rat model assessed as suppression of overnight food intake at 3 mg/kg, po administered 1 hr before dark cycle for 14 days measured after […] of last dose. In kind it is functional.
In series [15] the test system is Rattus norvegicus. The experiment in a line: Antiobesity activity in diet-induced obese Sprague-Dawley rat model assessed as suppression of overnight body weight change at 3 mg/kg, po administered 1 hr before dark cycle for 14 days measured after 18 hrs of last dose. In kind it is functional.
For series [16], the system named is Rattus norvegicus. As to the kind of experiment: Antiobesity activity in high fat diet-induced obese Sprague-Dawley rat model assessed as suppression of food intake at 10 mg/kg, po after 18 hrs. The format is functional.
In series [17] the test system is Rattus norvegicus. As to the kind of experiment: Antiobesity activity in high fat diet-induced obese Sprague-Dawley rat model assessed as change in overnight body weight at 10 mg/kg, po after 18 hrs. The format is functional.

Sequence of Cannabinoid receptor 1 (P21554 whole entry): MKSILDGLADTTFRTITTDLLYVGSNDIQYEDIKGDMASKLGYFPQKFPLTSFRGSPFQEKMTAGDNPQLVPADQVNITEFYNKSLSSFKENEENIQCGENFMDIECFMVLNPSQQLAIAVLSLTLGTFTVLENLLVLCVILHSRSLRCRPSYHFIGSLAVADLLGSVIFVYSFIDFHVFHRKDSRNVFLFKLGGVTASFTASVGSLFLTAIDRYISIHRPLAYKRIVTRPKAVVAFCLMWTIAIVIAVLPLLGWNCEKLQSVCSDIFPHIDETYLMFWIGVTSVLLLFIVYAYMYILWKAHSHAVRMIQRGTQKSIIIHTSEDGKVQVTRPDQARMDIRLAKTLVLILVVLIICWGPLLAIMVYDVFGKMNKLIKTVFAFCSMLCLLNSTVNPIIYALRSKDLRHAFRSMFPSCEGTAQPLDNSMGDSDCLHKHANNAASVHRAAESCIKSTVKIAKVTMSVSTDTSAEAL
Sequence of Cannabinoid receptor 2 (P34972 whole entry): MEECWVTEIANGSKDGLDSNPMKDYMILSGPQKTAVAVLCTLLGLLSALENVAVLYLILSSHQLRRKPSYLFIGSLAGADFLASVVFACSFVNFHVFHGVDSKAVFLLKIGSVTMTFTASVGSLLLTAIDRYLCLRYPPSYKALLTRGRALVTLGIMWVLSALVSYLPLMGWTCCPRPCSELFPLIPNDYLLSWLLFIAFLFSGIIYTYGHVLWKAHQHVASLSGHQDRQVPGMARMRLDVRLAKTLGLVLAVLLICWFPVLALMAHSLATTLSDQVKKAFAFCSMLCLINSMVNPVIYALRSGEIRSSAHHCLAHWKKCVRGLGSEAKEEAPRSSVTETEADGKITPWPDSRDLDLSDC

In the case of `CC(C)(C)c1nc2nc(-c3ccccc3Cl)c(-c3cnccc3C#N)cc2c2n[nH]c(=O)n12`, the figures for the IC50 on Cannabinoid receptor 1 and at Cannabinoid receptor 2 were 100 nM and 18000 nM, respectively.

`CC(C)(C)c1nc2nc(-c3ccc(C#N)cc3Cl)c(-c3ccc(Cl)cc3)cc2c2n[nH]c(=O)n12`: the IC50 on Cannabinoid receptor 2 was 19000 nM.

`O=c1[nH]c(-c2ccc(Cl)cc2)nc2nc(-c3ccccc3Cl)c(-c3ccc(Cl)cc3)cc12`: the figures for the IC50 at Cannabinoid receptor 1 and on Cannabinoid receptor 2 were 59 nM and over 2000 nM, respectively.

Regarding `CC(C)(C)c1nc2nc(-c3ccccc3Cl)c(-c3ccc(Cl)cc3)cc2c(=O)[nH]1`, the IC50 on Cannabinoid receptor 1 stood at 7.4 nM; at Cannabinoid receptor 2, 8600 nM.

Take `CC(C)(C)c1nc2nc(-c3ccccc3Cl)c(-c3ccc(Cl)cc3)cc2c2n[nH]c(=O)n12`: in series [1], the Kp at 4 h amounted to 0.59. Also, the figures for the IC50 at Cannabinoid receptor 1 and at Cannabinoid receptor 2 were 1.9 nM and 3800 nM, respectively. In series [2], the bioavailability is 33%. In series [3], this molecule had a half-life of 5.6 h. For the same molecule, the clearance in series [4] is 12 mL/min/kg. Moreover, in series [5], the Kp at 0.25 h was determined as 0.14. Moreover, the values for the Activity in the series on Rattus norvegicus [6] and in the series on Rattus norvegicus [7] were 50% and -9 g, respectively.

For the molecule `CC(C)(C)c1nc2nc(-c3ccccc3Cl)c(-c3ccc(C#N)cc3)cc2c2n[nH]c(=O)n12`, the IC50 on Cannabinoid receptor 1 is 5.9 nM; on Cannabinoid receptor 2 it was 18000 nM. Moreover, the bioavailability in series [2] stood at 53%; in [8] it was 2.1%; in series [13], 9.7%. The half-life is 3.5 h in series [3], 7.4 h in series [9] and 9.9 h in series [12]. Moreover, the results for the clearance in [4], in series [10] and in series [11] were 4 mL/min/kg, 24 mL/min/kg and 5.3 mL/min/kg, respectively. Besides, the values for the Activity in the series on Rattus norvegicus [6] and in the series on Rattus norvegicus [7] were 36% and -5 g, respectively.

Turning to `Cc1nc(N)c2cc(-c3ccc(Cl)cc3)c(-c3ccccc3Cl)nc2n1`, the IC50 at Cannabinoid receptor 1 amounted to 1500 nM; on Cannabinoid receptor 2, 1100 nM.

Consider `CC(C)(C)c1nc2nc(-c3ccccc3Cl)c(-c3ccc(C(F)(F)F)cc3)cc2c2n[nH]c(=O)n12`, for which the IC50 at Cannabinoid receptor 1 was 1.1 nM; at Cannabinoid receptor 2, 9200 nM.

With `CC(C)c1nc2nc(-c3ccccc3Cl)c(-c3ccc(Cl)cc3)cc2c(=O)[nH]1`, the IC50 stood at 130 nM at Cannabinoid receptor 1 and 7300 nM at Cannabinoid receptor 2.

Consider `C[C@H](NC(=O)C(C)(C)Oc1ccc(C(F)(F)F)cn1)[C@@H](Cc1ccc(Cl)cc1)c1cccc(C#N)c1` [TARANABANT], for which the Activity in the series with Rattus norvegicus [14] is 49%; in the series on Rattus norvegicus [15], -10 g.

For `CC(C)c1nc(N)c2cc(-c3ccc(Cl)cc3)c(-c3ccccc3Cl)nc2n1`, the figures for the half-maximal inhibitory concentration (IC50) on Cannabinoid receptor 1 and at Cannabinoid receptor 2 were 190 nM and over 2000 nM, respectively.

Regarding `COc1ccc(-c2cc3c(nc2-c2ccccc2Cl)nc(C(C)(C)C)n2c(=O)[nH]nc32)cc1`, the IC50 worked out at 3 nM on Cannabinoid receptor 1 and 891 nM on Cannabinoid receptor 2.

With `CC(C)(C)c1nc(N)c2cc(-c3ccc(Cl)cc3)c(-c3ccccc3Cl)nc2n1`, the IC50 at Cannabinoid receptor 1 was 40 nM; on Cannabinoid receptor 2, 4900 nM.

Turning to `CN(C)c1ccc(-c2cc3c(nc2-c2ccccc2Cl)nc(C(C)(C)C)n2c(=O)[nH]nc32)cc1`, the figures for the IC50 on Cannabinoid receptor 1 and at Cannabinoid receptor 2 were 28 nM and 770 nM, respectively.

With `CCN(CC)C(=O)c1nc(NC(C)C)c2cc(-c3ccc(Cl)cc3)c(-c3ccccc3Cl)nc2n1`, the IC50 at Cannabinoid receptor 1 was determined as 150 nM; at Cannabinoid receptor 2, 12000 nM.

For the molecule `CC(C)(C)Nc1nc(C(C)(C)C)nc2nc(-c3ccccc3Cl)c(-c3ccc(Cl)cc3)cc12`, the IC50 on Cannabinoid receptor 1 is 2.7 nM; on Cannabinoid receptor 2, over 2000 nM.

`CC(C)(C)c1nc(N)c2cc(-c3ccc(Cl)cc3)c(-c3ccc(Cl)cc3Cl)nc2n1` registered an IC50 at Cannabinoid receptor 2 of 5200 nM.

As for `Cc1nc(O)c2cc(-c3ccc(Cl)cc3)c(-c3ccccc3Cl)nc2n1`, the IC50 at Cannabinoid receptor 1 was 2500 nM; at Cannabinoid receptor 2, over 2000 nM.

As to `Nc1nc(-c2ccc(Cl)cc2)nc2nc(-c3ccccc3Cl)c(-c3ccc(Cl)cc3)cc12`, the figures for the IC50 at Cannabinoid receptor 1 and at Cannabinoid receptor 2 were 16 nM and over 2000 nM, respectively.

For the molecule `CC(C)(C)c1nc(NCC(F)(F)CO)c2cc(-c3ccc(Cl)cc3)c(-c3ccccc3Cl)nc2n1`, the IC50 at Cannabinoid receptor 1 is 9.5 nM; at Cannabinoid receptor 2, over 2000 nM. Moreover, the Activity with Rattus norvegicus [6] is given as 39%; in the series with Rattus norvegicus [7] it was -4 g.

Turning to `N#Cc1cc(-c2ccc(Cl)cc2)c(-c2ccc(Cl)cc2Cl)nc1Oc1ccc(F)c(F)c1`, the Activity in the series on Rattus norvegicus [16] is recorded as 48%; in the series with Rattus norvegicus [17] it was -8 g.

In the case of `CC(=O)Nc1c(C(C)=O)c(=O)n(C)c2nc(-c3ccc(Cl)cc3Cl)c(-c3ccc(Cl)cc3)cc12` [NAPHTHYRIDINONE], the half-life in series [3] was over 8 h. In addition, the Kp at 0.25 h in [5] was found to be 0.9. Moreover, the Activity is 68% in the series with Rattus norvegicus [6] and -4 g with Rattus norvegicus [7].

For `COc1nc(C(C)(C)C)nc2nc(-c3ccccc3Cl)c(-c3ccc(Cl)cc3)cc12`, the IC50 on Cannabinoid receptor 1 was determined as 7.5 nM; at Cannabinoid receptor 2, 8400 nM.

For the molecule `CC(C)(C)c1nc2nc(-c3ccccc3C#N)c(-c3ccc(Cl)cc3)cc2c2n[nH]c(=O)n12`, the IC50 came to 3.2 nM on Cannabinoid receptor 1 and 2400 nM at Cannabinoid receptor 2. Also, the Activity in the series with Rattus norvegicus [6] is 25%; in the series with Rattus norvegicus [7] it was -2 g.

On to `CC(C)(C)c1nc(N2CCNCC2)c2cc(-c3ccc(Cl)cc3)c(-c3ccccc3Cl)nc2n1`, for which the results for the IC50 on Cannabinoid receptor 1 and on Cannabinoid receptor 2 were 1.9 nM and 1800 nM, respectively.

Take `CC(C)(C)c1nc2nc(-c3ccc(Cl)cc3Cl)c(-c3ccc(Cl)cc3)cc2c(=O)[nH]1`: the results for the IC50 at Cannabinoid receptor 1 and at Cannabinoid receptor 2 were 6 nM and 5500 nM, respectively. Moreover, the Activity came to 21% in the series on Rattus norvegicus [6] and 1 g with Rattus norvegicus [7].

At Cannabinoid receptor 2, `CC(=O)c1ccc(-c2cc3c(nc2-c2ccccc2Cl)nc(C(C)(C)C)n2c(=O)[nH]nc32)cc1` came in with an IC50 of 5800 nM.

On to `CC(C)Nc1nc(C(C)(C)C)nc2nc(-c3ccccc3Cl)c(-c3ccc(Cl)cc3)cc12`, for which the figures for the IC50 at Cannabinoid receptor 1 and at Cannabinoid receptor 2 were 4.1 nM and over 2000 nM, respectively.

With `CC(C)(C)c1nc2nc(-c3ccccc3Cl)c(-c3cccc(Cl)c3)cc2c2n[nH]c(=O)n12`, the results for the IC50 at Cannabinoid receptor 1 and on Cannabinoid receptor 2 were 34 nM and 2700 nM, respectively.

With `CC(C)c1nc(OCc2ncon2)c2cc(-c3ccc(Cl)cc3)c(-c3ccccc3Cl)nc2n1`, the figures for the IC50 on Cannabinoid receptor 1 and on Cannabinoid receptor 2 were 1.1 nM and 6300 nM, respectively.

As to `CN(C)c1nc(C(C)(C)C)nc2nc(-c3ccccc3Cl)c(-c3ccc(Cl)cc3)cc12`, the results for the 50% inhibitory concentration (IC50) on Cannabinoid receptor 1 and on Cannabinoid receptor 2 were 8.5 nM and 1800 nM, respectively.

With `CC(C)(C)c1nc2nc(-c3ccccc3Cl)c(-c3ccc(Cl)cc3)cc2c2nncn12`, the IC50 on Cannabinoid receptor 1 was 8 nM; at Cannabinoid receptor 2, 3400 nM.

With `CC(C)c1nc2nc(-c3ccccc3Cl)c(-c3ccc(Cl)cc3)cc2c(=O)n1Cc1ncon1`, the IC50 at Cannabinoid receptor 1 is 82 nM; on Cannabinoid receptor 2 it was 9800 nM.

Regarding `CC(C)(C)c1nc(-c2ccc(F)cc2)c2cc(-c3ccc(Cl)cc3)c(-c3ccccc3Cl)nc2n1`, the results for the IC50 at Cannabinoid receptor 1 and on Cannabinoid receptor 2 were 0.63 nM and 9830 nM, respectively.

`CCN(CC)c1nc(C(C)(C)C)nc2nc(-c3ccccc3Cl)c(-c3ccc(Cl)cc3)cc12`: the IC50 was 2.2 nM on Cannabinoid receptor 1 and 2700 nM at Cannabinoid receptor 2.

In general, IC50 refers to the point on the concentration scale where inhibition reaches its midpoint. As a reminder, the Kp is the ratio of the level in a tissue or fluid to that in plasma or blood. The bioavailability is the share of a dose that reaches the circulation, judged against a reference dose that is usually intravenous. Broadly, the half-life is the time in which the quantity being followed falls by half. By clearance is commonly meant a measure of how efficiently the substance is removed, as volume per time.
